Measurements reported in the EternaBench riboswitch data.

Test system: MS2 coat protein
Assay: apparent Kd, MS2 coat protein; higher = weaker binding; RNA-MaP array; FMN 200 µM where present
Procedure, shortened: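 The apparent Kd comes from binding curves fitted cluster by cluster, filtered, and summarised as a median. Those curves followed SNAP-549-labelled MS2 coat protein from 0.7 or 1.5 nM, doubling to 3 µM, on Illumina sequencing-chip clusters where stalled E. coli RNA polymerase had transcribed the designs, without and then with constant ligand. The buffer was 100 mM Tris-HCl pH 7.5, 80 mM KCl, 4 mM MgCl2, BSA, DTT, yeast tRNA and Tween-20, and green signal was normalised to red-channel RNA signal and control-cluster median Fmax.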

[1] = designed as: ON switch for flavin mononucleotide, no ligand
[2] = ligand present: flavin mononucleotide, designed as: ON switch for flavin mononucleotide
[3] = designed as: OFF switch for flavin mononucleotide, no ligand
[4] = ligand present: flavin mononucleotide, designed as: OFF switch for flavin mononucleotide

Sequence | apparent Kd [1] | apparent Kd [2] | apparent Kd [3] | apparent Kd [4]
UUUACAUGAGGAUCACCCAUGUUAAAAUAAUUAAUUAUAAGUGAGGAUAUAUAAAUUAUAAAAUUGUAGAAGGCACUGGGUAUC | 47.9 nM | 44.5 nM |  | 
UUACAGCAAGGAUAUACGGGCUGUGCUUUUCAUUUCUUACAACAUGAGGAUCACCCAUGUAGAAGGUGCAACAU |  |  | 32.6 nM | 73.7 nM
GGAAAUUAGCAAGGAUAUCGGCUUACUAUAACUUUAUGCCCUGGGACAUGAGGAUCACCCAUGUACGAGAAGGUGCUAACUACA |  |  | 23.6 nM | 36.9 nM
CAGGUAGACUGAGGAUAUACAAUAAAGACCUAGUCUAUCUAGGUCUCUACAUGAGGAUCACCCAUGUAGAAGGCAGUCUGCCUG |  |  | 16 nM | 18.3 nM
AGAUGCAUGUAGAAGGGAGGAUCACCAGUGUACUCAGGAUAUACAUGUGGUGACAUGAGGAUCACCCAUGUAUGCCAGAAGUUC | 172 nM | 116 nM |  | 
AAAUCUCAGAUAGGAUAUAUAGGAUAACUUAAGACCUAACAUGAGGAUCACCCAUGUGAUUAUUCGUAGAAGGAUCAUUGAACC | 210 nM | 233 nM |  | 
CUUAAACAUGAGGAUCACCCAUGUCAGGAUAUGAUACUAUGUACUUCGGUACAUAGUAUCAGAAGGGAUAUAAA |  |  | 34.2 nM | 33.5 nM
GCCGGUUCCCUAGGAUAUGUACAUGAGGAUCACCCAUGUGCUUCUAGAGCCGGAGCAGGGCAUGUACAGAAGGAGGGUCGACCC |  |  | 6.47 nM | 7.39 nM
UUGGGUUUGGGAGGAUAUGGGUAAAAUAAAGUACUAGAAGGCUUAAAUUAUUUUAUAGUUGUAUUACAUGAGGAUCACCCAUGU | 13.6 nM | 10.4 nM |  | 
GGAGCUCCCAUUAACAUGAGGAUCACCCAUGUCAAAAGACAUGAGGAUAUGGUACCUAAUUGGUACCAGAAGGCAUGGAGCUCC | 1180 nM | 107 nM |  | 
UAUGUGUCAGGAUAUUAGUAGUAAAUGAAUAAAAUUAUUACUGAGAAGGGACAUGAGGAUCACCCAUGUGCCUU |  |  | 15.9 nM | 20.3 nM
UGAACUAUGUAGAAGGCCCAUAUUUAUAUUUAGGGAGGAUAUACAUGAGGAUCACCCAUGUAUAGAGCAAGUGGACUUGUCAGU |  |  | 9.19 nM | 10.3 nM
UGCGUACAAGCGGACAUGAGGAUCACCCAUGUAGUCUUAUGCGAGGAUAUCGGGAAGGAGGAUUCCGAGAAGGUGCGGUGAGCC | 17.5 nM | 15.2 nM |  | 
GGCGCAUUUGUGGCGUAUAGGUCGAAGGAUAUCACGUGCCGCCUAGUACAUGAGGAUCACCCAUGUGAGAAGGUCGAACUUAAC |  |  | 19.3 nM | 83.5 nM
AAUCCACAUGAGGAUCACCCAUGUCAGGAUAUCGUGUCGCGGGUUUCGGUCCGUGAUGCGAGAAGGGACGGCUG |  |  | 31.9 nM | 53.1 nM
CCUUUGAAGAUCCAAAAUUUCAACAUGAGGAUCACCCAUGUGCAGGAUAUCGUGCCAGUGAUGUACGAGAAGGGCAGACUCUGC |  |  | 176 nM | 177 nM
UCCUGGCGAGGAUAUACAAUGUUUUUCGCGUGUUGUUGGGAACAUGAGGAUCACCCAUGUAGAAGGUGCUACUG |  |  | 409 nM | 286 nM
GGGCCGGUGGAGAAGGAGCUCACGUAACGUAGGCUAGGAUAUCCACAUGAGGAUCACCCAUGUGGGAAUAUCUGAUUUUCACAG |  |  | 4.01 nM | 4.88 nM
UGUCGGAGCAGAGGAUAUACAUGAGGAUCACCCAUGUAAUAUGAUCUAGCCUGGAAACAGGCAAUGUAGAAGGCUGCUCCGACA |  |  | 92.6 nM | 1020 nM
GGAGCUCCUGACAUGAGGAUCACCCAUGUUCACUUAUUAAAUCAGGAUAUCGUCGCGAAACGCGACGAGAAGGGAUAUGCUCCU | 7.55 nM | 7.05 nM |  | 
CUUCAGUCAGGAUAUGUUAAUCUCGCCACUCCGCGAGCCGGACAGAAGGGACAUGAGGAUCACCCAUGUUAAAC |  |  | 29.5 nM | 21.9 nM
AAGUAGAUCCGAGGAUAUACAUUGCGGAAACGCAACAUGAGGAUCACCCAUGUAGAAGGCGGAUCUACAGGUACUAAAGUACCA |  |  | 10 nM | 17 nM
GUGACUUAUAGAGGAUAUUGACAUGAGGAUCACCCAUGUAUUUGGGAGUGUUCACUGAAUUCUUACGAGAAGGCUAUAAGACAC |  |  | 229 nM | 224 nM
ACAUGGAAGCAGGAUAUGCUUGUUUAAUUGUUUGCAGAAGGGCUAACAUGAGGAUCACCCAUGUAAGAGGUCUA |  |  | 17 nM | 29.6 nM

Sequence | apparent Kd [1] | apparent Kd [2] | apparent Kd [3] | apparent Kd [4]
GCUGAAAGUACAGGAUAUGAGAUAUAUGAUCACUCAGAAGGGUACCGGGACAUGAGGAUCACCCAUGUACUCUCAGCGAAAAUA | 165 nM | 553 nM |  | 
AUUUGAAUCGUAGGAUAUCGCUUAAAUUUACCACGAGAAGGACGAACAUGAGGAUCACCCAUGUAUCAUGGUGUAGAUAAUUUG |  |  | 68.2 nM | 249 nM
AAAAAGUGAGGAUAUACAUGAGGAUCACCCAUGUGAAAUCGGAAAAAAAAGGAAAAAAGUAGAAGGCACAAAAA |  |  | 24.2 nM | 24.3 nM
GCACGAUAUCAGGAUAUGACUAGCCUCGGCUAGUCAGAAGGGAUGACAUGAGGAUCACCCAUGUGAUCACGUGC |  |  | 57.2 nM | 77.9 nM
UUCGUGCAGCUUUGCUGUAUGCGUACAUGAGGAUCACCCAUGUAGGAUAUGGUAGGCUUUGCUUACUAGAAGGAUAGUGUGAUC |  |  | 97 nM | 40.3 nM
UAUUAAUACGAAGGAUAUGGUUACAUGAGGAUCACCCAUGUAUGUAUUUUGAUCUAAUUAUUUAACCAGAAGGUCGAAUAUAAA |  |  | 35.5 nM | 78.5 nM
ACAGUAUAUGUAGGAUAUCAUUGGUUAGGUAGGUGAGAAGGGCAUAGUACAUGAGGAUCACCCAUGUGUUGGUCCUCGCAGAAA |  |  | 376 nM | 252 nM
GUGAAGAUAGCAGGAUAUAUAUUUCCUACAUGAGGAUCACCCAUGUAGGUGAUCAGCCGAGUAAAGUAGAAGGGCUAUCUUUAC | 16.1 nM | 10.7 nM |  | 
AUAAGCUCGUCAGGAUAUACGUCACUGUUUCGGCAGUGAGGUAUGAUCACAUGAGGAUCACCCAUGUAGAAGGGACGAGCUUAU |  |  | 5.24 nM | 8.29 nM
CUAGCAACAUGAGGAUCACCCAUGUAGGAUAUCGCUAUUGUAAUCAUGAAACAUGAUUACAAUAGCGAGAAGGACAUAUGCUAA |  |  | 7.96 nM | 10.8 nM
GAGCGGGAAACAUGAGGAUCACCCAUGUGAUGAAUCCUCACAUAGGAUAUCCACACGAGAAGUGUGGAGAAGGAUGACCCGGUC |  |  | 1120 nM | 1700 nM
GGUUGUCAUAGUCAUCCUUUCCGUACAUGAGGAUCACCCAUGUAGGAUAUGCUACUCUCGGUGUGGCAGAAGGGCGUGUGUCUU |  |  | 18.2 nM | 18.8 nM
ACAUGAGGAUCACCCAUGUAGAGUGAAGAAGGUAGAUACUUGUGACUCUCCCAUGUACAUAGGACUGAGGAUAUUCUAAUAAUU | 24.2 nM | 20.9 nM |  | 
GCAGGUCGAGGAUAUACAUGAGGAUCACCCAUGUAGAUCAACCAGCGAUAGCUGGAAUGUAGAAGGUGACCUGC |  |  | 15.7 nM | 29.4 nM
AAUAACAGAGGAUAUACUGUUUUAUGUGUUUGUUAUUUUAAACAUGAGGAUCACCCAUGUAGAAGGCUGAGUAA |  |  | 27.4 nM | 27 nM
UUUUAACAUGAGGAUCACCCAUGUGAGGAUAUCGAAAUUUAUAUUUAUAUUAAUUAAACGAGAAGGCACAUUUU |  |  | 90.9 nM | 110 nM
UCGUCCACGGAGAAGGGCACAUGAGGAUCACCCAUGUGGGCUUGGUGGUGGUGGUGUUAAAAUGUGUAGGAUAUCCAGGGCCGU |  |  | 19.5 nM | 20.6 nM
GUCAGCUGGUGAGGAUAUACAACACUGCUUCGGCAGUGUAUUAAGAUCACAUGAGGAUCACCCAUGUAGAAGGCACGAGCUGAU |  |  | 13.1 nM | 207 nM
ACAUGAGGAUCACCCAUGUUCACAUAGGAUAUUGAUUUUAUUGGUUUUAGAAUAGUAAUUAACCUCAAGAAGGAUGCCAGUUCU | 14 nM | 11.2 nM |  | 
CUUUUAUUGGUCCAUUUUUUCAACAUGAGGAUCACCCAUGUGCAGGAUAUCGUGAUUAUUAUCAACGAGAAGGGCAGAUUCACG |  |  | 29 nM | 73.6 nM
AUUUUUUGUCAUGUACAUGAUGAACAUGAGGAUCACCCAUGUAGAAGGAAUUUUUUUAAGUUUAGUUAGGAUAUACAUAUAUUU |  |  | 16.6 nM | 10.8 nM
GAUGCACAUGAGAAGGCGAUCAUGAAACAUGAUCGAGGAUAUCAUGUAAACAUGAGGAUCACCCAUGUAUGGGUAAAGUGCAUC | 446 nM | 32 nM |  | 
UGGUACAUCAUAGGAUAUCGUGUGUAAACAUGAGGAUCACCCAUGUCAUACGAGAGUAUGUCGAUCGAGAAGGAUGAUGUACCU | 31.2 nM | 17.2 nM |  | 
AGCAUGUGAGGAUAUGCAGACUCCGGUAAAUCUGGAGUCCGGUAGAAGGCACAUGAGGAUCACCCAUGUGAGAU |  |  | 43.4 nM | 119 nM
